Rows were chosen to be rich in hits. Some 3.8% of all compounds tested hit in one or more screens of this group.
hERG rescue: compounds protecting human hERG from proarrhythmic drug block; CHO-hERG, FluxOR thallium flux, dofetilide IC70 present; activation (rescue from dofetilide block), less the hit threshold, % at 10 µM; actives 0.51% (n = 310,000);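 active = activation above the mean of controls blocked by dofetilide plus 5 SD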;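 also: thallium influx through hERG after potassium depolarization seen as dye fluorescence rise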
KCNQ1 block: human KCNQ1 channel inhibition | actives 1.3% (n = 310,000) | CHO-K1 KCNQ1, FluxOR thallium flux fluorescence; hits give high values | P51787 | B-score at 10 µM;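 active = compounds whose thallium flux B-score, printed positive for inhibition, exceeds three library SD while starting fluorescence stays within three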;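 also: channel opened by potassium depolarization with thallium stimulus after 20 min compound exposure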
Target sequence (P51787 whole entry, looked up): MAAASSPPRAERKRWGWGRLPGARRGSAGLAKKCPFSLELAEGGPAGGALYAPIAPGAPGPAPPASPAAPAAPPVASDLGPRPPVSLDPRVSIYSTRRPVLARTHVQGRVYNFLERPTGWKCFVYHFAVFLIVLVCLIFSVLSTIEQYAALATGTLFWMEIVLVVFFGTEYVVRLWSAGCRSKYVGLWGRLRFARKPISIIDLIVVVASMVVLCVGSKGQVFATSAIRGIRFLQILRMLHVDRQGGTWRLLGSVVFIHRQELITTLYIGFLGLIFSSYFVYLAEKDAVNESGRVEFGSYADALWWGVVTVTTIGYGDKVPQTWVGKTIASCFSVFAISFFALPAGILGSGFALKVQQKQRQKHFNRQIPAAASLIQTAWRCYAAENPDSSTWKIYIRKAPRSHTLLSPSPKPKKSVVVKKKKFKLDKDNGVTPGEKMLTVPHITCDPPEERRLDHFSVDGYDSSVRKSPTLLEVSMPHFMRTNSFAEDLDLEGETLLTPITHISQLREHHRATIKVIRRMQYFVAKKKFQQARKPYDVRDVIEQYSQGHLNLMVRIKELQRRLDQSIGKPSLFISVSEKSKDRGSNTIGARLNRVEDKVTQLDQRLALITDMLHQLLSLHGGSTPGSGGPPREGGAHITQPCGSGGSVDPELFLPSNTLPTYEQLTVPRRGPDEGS
KCNQ1 act: human KCNQ1 channel potentiation or activation; CHO-K1 KCNQ1, thallium flux FluxOR fluorescence; hits give high values; B-score at 10 µM; actives 0.35% (n = 310,000); AID 2648;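 active = fluorescence ratio B-score, a plate-corrected score, at least three library SD, with initial intensity B-score within 5 SD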
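Material: CHO-K1 cells stably expressing KCNQ1. Medium: assay buffer for compound exposure, DMSO matched across wells. Reagent: K+/Tl+ depolarizing stimulus. Compound dosing: single-concentration screen. Times: 37 °C overnight plating, 90-min dark dye load, 20-min compound pretreatment. Technique: FluxOR Tl+ flux fluorescence.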
KCNK9 inh: blocks the human KCNK9 two-pore domain potassium channel; actives 1.2% (n = 310,000); HEK293 KCNK9, FluxOR thallium flux fluorescence; hits give low values; B-score at 10 µM; Q9NPC2;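 active = ratio B-score over 3 SD below the library mean, with starting fluorescence within 5 SD of its mean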;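 also: negative B-score means less thallium flux so channel inhibition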
KCNK3 block: human KCNK3 channel inhibition, primary screen; CHO-KCNK3 thallium flux, FluxOR fluorescence; hits give low values; AID 602410; B-score at 10 µM; actives 0.84% (n = 340,000); O14649;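 active = B-score under library mean minus 4 SD, starting fluorescence ratio at most library mean plus 5 SD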;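 also: more negative B-score means stronger inhibition of thallium flux through KCNK3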
Kir21 block: blocks the mouse Kir2.1 inward-rectifier potassium channel. P35561. HEK293-Kir2.1, FluxOR thallium flux fluorescence; hits give low values. B-score at 10 µM. actives 0.85% (n = 310,000). AID 1672;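 active = fluorescence ratio B-score at or below minus 3 SD of library scores, with starting-brightness B-score within 2 SD, cut at about -4.2 in these data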;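 also: channel flux triggered by added potassium and thallium sulfate stimulus; B-score of peak minus minimum fluorescence over baseline after thallium stimulus; more negative B-score means stronger Kir2.1 block with less thallium influx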
Hits are given with their value; n = inactive; x = no result given.

SMILES | hERG rescue | KCNQ1 block | KCNQ1 act | KCNK9 inh | KCNK3 block | Kir21 block
O=C1CCC(=O)c2ccc3c4c(ccc1c24)CC3 | x | x | x | x | n | x
COc1cc(/C=C2/SC(=S)N(CC(=O)O)C2=O)ccc1OCC(=O)Nc1ccc(C)c(C)c1 | 19 | n | n | n | n | n
Cc1cc(S(=O)(=O)N2CCN=C2c2ccccc2)ccc1F | n | n | n | n | n | -4.7
CCCn1c(=N)n(CC(O)COc2ccc(C)cc2)c2ccccc21 (configuration not stated) | n | n | n | n | n | n
Cc1ccccc1NS(=O)(=O)c1ccc(C(=O)NCCCN2CCCC2=O)cc1 | n | n | n | n | n | n
CCOC(=O)C1=NN(C(=O)c2ccc(C)cc2)C(O)(c2ccc(Cl)cc2)C1 (configuration not stated) | 76 | n | 79 | n | n | n
COc1ccc(Nc2ccc([N+](=O)[O-])cc2[N+](=O)[O-])cc1 | n | n | n | n | n | n
Cn1ccc(C(=O)N/N=C/c2ccncc2)n1 | n | n | n | n | n | n
COc1cc(/C=C2\SC(=S)NC2=O)ccc1OS(=O)(=O)c1ccccc1 | n | n | 26 | n | x | n
CCCn1nnnc1NCc1ccccc1C | n | n | n | n | n | n
Cc1ncc(CO)c(/C=N/NC(=S)Nc2cccc(Cl)c2)c1O | n | 6 | n | n | n | n
Cc1ccc2nc(N(CCCN(C)C)C(=O)CCc3ccccc3)sc2c1 | n | n | n | n | n | -5.61
O=C(COC(=O)c1cnc(Cl)c(Cl)c1)Nc1ccc(S(=O)(=O)N2CCCC2)cc1 | n | n | n | n | n | n
CC1(C)Cc2c(cnn2-c2ccc(F)cc2)C(NC(=O)c2ccc(=O)oc2)C1 (configuration not stated) | n | n | n | n | n | n
Cc1ccc(NC(=O)CSCC(=O)Nc2cc(C(F)(F)F)ccc2N2CCOCC2)cc1 | n | n | n | n | n | n
CC1(C)OC(C)(C)/C(=C\c2ccc(OCC(N)=O)cc2)C1=O | x | x | x | x | n | x
Cc1ccc(S(=O)(=O)N/N=C/c2ccccc2F)cc1[N+](=O)[O-] | n | n | n | n | n | n
C=CCn1c(O)c(N=NC(=S)Nc2cccc(OC)c2)c2ccccc21 | 25 | n | 8 | n | n | n
CCOC(=O)Nc1ccc(C(=O)Oc2ccccc2)c(O)c1 | n | n | n | n | n | n
COc1ccccc1C1c2ccc3ccccc3c2Oc2ncn(CCN(C)C)c(=N)c21 (configuration not stated) | n | n | n | n | n | -5.21
CN(C)/C=C(\C#N)c1nc2ccccc2[nH]1 | n | n | n | n | n | n
COc1ccc(C(C(=O)NCCC(C)C)N(CCO)C(=O)c2snc(C(N)=O)c2N)cc1 (configuration not stated) | n | n | n | n | n | n
CCOC(=O)C(=CNc1cc(C)ccn1)C(=O)OCC | 5.1 | n | n | n | n | n
COc1ccc2c(c1)oc(=O)c1c3ccccc3[nH]c21 | n | n | n | n | n | n
COc1ccc(CCNC/C=C/c2ccccc2)cc1 | n | n | n | n | n | -8.37
SMILES | hERG rescue | KCNQ1 block | KCNQ1 act | KCNK9 inh | KCNK3 block | Kir21 block
C[C@@H]1CN(Cc2nc(-c3cnccn3)no2)C[C@H](C)O1 | 7.4 | n | n | n | n | n
O=C1CC(N(CCc2ccccc2)C(=S)Nc2ccccc2)C(=O)N1c1ccc(Br)cc1 (configuration not stated) | n | 6 | n | n | n | n
COc1ccc(Cl)cc1NC(=O)NCc1ccccn1 | n | n | n | n | n | n
N=C1S/C(=C\c2ccco2)C(=O)N1c1nccs1 | n | n | 9 | n | n | n
CC(C)c1ccc(NC(=O)/C(C#N)=C/c2ccncc2)cc1 | n | n | 8 | n | n | n
CCOc1ccc(-c2c(=O)n(O)c3ccccc3[n+]2[O-])cc1 | 18 | n | 12 | n | n | n
COc1ccccc1-n1c(SCC(=O)c2ccc(O)cc2O)nc2cc([N+](=O)[O-])ccc21 | n | 6 | n | n | n | n
CCOC(=O)c1c(NC(=O)CSc2nc3ccc(C)cc3[nH]2)sc2c1CC(C)(C)NC2(C)C | n | n | n | n | n | -4.8
O=C(N/N=C\c1cn(-c2ccccc2)nc1-c1ccccc1)c1ccc2c(c1)OCO2 | n | n | n | -6.77 | n | n
COc1ccccc1CN(C)CC(=O)Nc1ccc(Cl)cc1F | n | n | n | n | n | n
N#C/C(=C(/O)Cc1ccccc1)P(=O)(c1ccccc1)c1ccccc1 | n | n | n | n | n | n
O=C1CN(C(=O)COC(=O)c2ccc(Cl)c(S(=O)(=O)N3CCCCC3)c2)c2ccccc2N1 | x | x | x | x | n | x
CCCN1C(=O)/C(=C/c2ccc(N3CCCC3)c(C)c2)NC1=S | n | n | n | n | n | n
CCCC(=O)Nc1c2c(nc3ccccc13)N(c1ccccc1)CC2 | n | n | n | n | -9.3 | n
O=C(COc1ccc(C(=O)c2ccccc2)cc1)Nc1cccnc1 | 16 | n | n | n | n | n
Cc1ccc(S(=O)(=O)c2c(N)n(NC(=O)c3ccccc3C)c3nc4ccccc4nc23)cc1 | n | n | n | n | -8.79 | n
Cc1cc(OCc2cc(C(=O)N(C)CCCN3CCOCC3)no2)cc(C)c1Cl | n | n | n | n | n | n
O=C(Nc1ccc2nc3n(c(=O)c2c1)CCCCC3)C(=O)N1CCN(c2ccccc2F)CC1 | n | n | n | n | n | n
CN(C)CCCN(C(=O)c1ccc2c(c1)OCCO2)c1nc2ccc(Cl)cc2s1 | n | n | n | n | n | -9.87
COC(=O)C1=C(C)N=C2SCCC(=O)N2C1/C=C/c1ccccc1 (configuration not stated) | n | n | n | n | -8.9 | n
COc1ccccc1/C=N/NC(=O)CSc1cc(C)nc2ccccc12 | n | n | n | n | n | n
CC(C)CC(=O)c1c[nH]c(C(=O)N2CCN(Cc3ccccc3)CC2)c1 | n | n | n | n | n | n
COC(=O)c1ccc(CN(c2ccc(C(=O)O)c(O)c2)S(=O)(=O)c2ccc(Cl)c([N+](=O)[O-])c2)cc1 | n | 7 | n | n | n | n
CCC/C=C(\CCC)C(NC(=O)c1ccc(C(=O)OC)cc1)c1ccc(C(=O)OC)cc1 (configuration not stated) | n | 6 | n | n | x | n
CC(C)OC(=O)c1cc(NC(=S)Nc2ccc([N+](=O)[O-])cc2)cc(C(=O)OC(C)C)c1 | n | 10 | n | n | n | n
SMILES | hERG rescue | KCNQ1 block | KCNQ1 act | KCNK9 inh | KCNK3 block | Kir21 block
CC(C)(C)c1ccc(NC(=O)C(=O)C2C(=O)Nc3ccccc32)cc1 (configuration not stated) | 5.7 | n | n | n | n | n
O=C(OCn1ncc(Cl)c(Cl)c1=O)c1ccc(C(F)(F)F)cc1 | n | n | n | n | n | n
C=CCc1cc(Cl)ccc1OCCOCCNCCOC | n | n | n | n | n | -5.91
Cc1ccc(NNC(=O)c2cc(C(C)(C)C)nn2Cc2ccccc2)cc1 | n | n | n | n | n | n
COc1cc(CNCc2cccc3ccccc23)cc(OC)c1 | n | n | n | n | n | -4.7
COc1ccc(NC(=O)c2ccc3c(SCC(=O)O)c4c(nc3c2)CCCC4)c(OC)c1 | n | n | n | n | n | n

Source: PubChem BioAssay
